Laboratory results reported in ChEMBL document CHEMBL3779892, “Increasing the binding affinity of VEGFR-2 inhibitors by extending their hydrophobic interaction with the active site: Design, synthesis and biological evaluation of 1-substituted-4-(4-methoxybenzyl)phthalazine derivatives” (Eur J Med Chem, 2016).

How the values were obtained:
Assay type in all cases: functional
[1] = test system: NCI-H226; assay: Growth inhibition of human NCI-H226 cells at 10 uM after 48 hrs by sulforhodamine B assay; details: NCI-H226, 48 h, read-out: GI
In short: (§1)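 Run at NCI on the 60-line panel. Cells grown in RPMI 1640 with 5% FBS and 2 mM L-glutamine, plated at 5000–40,000 cells/well by doubling time, and held 24 h at 37 °C before dosing. Drug (DMSO stock) given at a single final 10 µM in triplicate wells for 48 h. Adherent cells fixed with cold TCA (10% final), suspension cells with 16% TCA. SRB stain read at 515 nm. Percent growth from Tz, C and Ti.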

[2] = test system: Malme-3M; assay: Growth inhibition of human MALME-3M cells at 10 uM after 48 hrs by sulforhodamine B assay; details: read-out: GI; in short: as §1
[3] = Growth inhibition of human TK10 cells at 10 uM after 48 hrs by sulforhodamine B assay; details: TK-10, 48 h, read-out: GI
In short: (§2)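 NCI-60 panel, adherent cells grown in RPMI 1640 with 5% FBS and 2 mM L-glutamine, plated at 5000–40,000 cells/well and preincubated 24 h at 37 °C, 5% CO2. 10 µM final compound from DMSO stock, triplicate wells, 48 h. Fixed with cold TCA (10% final, 60 min, 4 °C) and stained with 0.4% SRB. Absorbance read at 515 nm; growth calculated against time-zero and control wells.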

[4] = Growth inhibition of human Hs 578T cells at 10 uM after 48 hrs by sulforhodamine B assay; details: read-out: GI; in short: as §1
[5] = Growth inhibition of human UACC62 cells at 10 uM after 48 hrs by sulforhodamine B assay; details: UACC-62, 48 h, read-out: GI; in short: as §2
[6] = Growth inhibition of human OVCAR3 cells at 10 uM after 48 hrs by sulforhodamine B assay; details: OVCAR-3, 48 h, read-out: GI; in short: as §1
[7] = test system: M14; assay: Growth inhibition of human M14 cells at 10 uM after 48 hrs by sulforhodamine B assay; details: M14, 48 h, read-out: GI; in short: as §1
[8] = test system: ACHN; assay: Growth inhibition of human ACHN cells at 10 uM after 48 hrs by sulforhodamine B assay; details: read-out: GI; in short: as §1
[9] = Growth inhibition of human LOXIMVI cells at 10 uM after 48 hrs by sulforhodamine B assay; details: LOX IMVI, read-out: GI; in short: as §1
[10] = Growth inhibition of human HOP62 cells at 10 uM after 48 hrs by sulforhodamine B assay; details: HOP-62, 48 h, read-out: GI; in short: as §1
[11] = test system: CCRF-CEM; assay: Growth inhibition of human CCRF-CEM cells at 10 uM after 48 hrs by sulforhodamine B assay; details: read-out: GI; in short: as §1
[12] = Growth inhibition of human SW620 cells at 10 uM after 48 hrs by sulforhodamine B assay; details: SW-620, 48 h, read-out: GI; in short: as §2
[13] = Growth inhibition of human UO31 cells at 10 uM after 48 hrs by sulforhodamine B assay; details: UO-31, 48 h, read-out: GI; in short: as §2
[14] = Growth inhibition of human PC3 cells at 10 uM after 48 hrs by sulforhodamine B assay; details: PC-3, 48 h, read-out: GI; in short: as §1
[15] = test system: MDA-MB-468; assay: Growth inhibition of human MDA-MB-468 cells at 10 uM after 48 hrs by sulforhodamine B assay; details: MDA-MB-468, 48 h, read-out: GI; in short: as §1
[16] = test system: NCI-H460; assay: Growth inhibition of human NCI-H460 cells at 10 uM after 48 hrs by sulforhodamine B assay; details: NCI-H460, 48 h, read-out: GI; in short: as §1
[17] = Growth inhibition of human HCT15 cells at 10 uM after 48 hrs by sulforhodamine B assay; details: HCT-15, 48 h, read-out: GI; in short: as §1
[18] = test system: NCI-H522; assay: Growth inhibition of human NCI-H522 cells at 10 uM after 48 hrs by sulforhodamine B assay; details: NCI-H522, 48 h, read-out: GI; in short: as §1
[19] = Growth inhibition of human BT549 cells at 10 uM after 48 hrs by sulforhodamine B assay; details: BT-549, 48 h, read-out: GI; in short: as §1
[20] = test system: 786-0; assay: Growth inhibition of human 786-0 cells at 10 uM after 48 hrs by sulforhodamine B assay; details: 786-0, 48 h, read-out: GI; in short: as §1
[21] = test system: A549; assay: Growth inhibition of human A549 cells at 10 uM after 48 hrs by sulforhodamine B assay; details: A549, 48 h, read-out: GI; in short: as §1
[22] = Growth inhibition of human MOLT4 cells at 10 uM after 48 hrs by sulforhodamine B assay; details: MOLT-4, 48 h, read-out: GI; in short: as §1
[23] = test system: KM12; assay: Growth inhibition of human KM12 cells at 10 uM after 48 hrs by sulforhodamine B assay; details: KM12, 48 h, read-out: GI; in short: as §1

SMILES | inhibition of growth at 10 µM [1] [%] | inhibition of growth at 10 µM [2] [%] | inhibition of growth at 10 µM [3] [%] | inhibition of growth at 10 µM [4] [%] | inhibition of growth at 10 µM [5] [%] | inhibition of growth at 10 µM [6] [%] | inhibition of growth at 10 µM [7] [%] | inhibition of growth at 10 µM [8] [%] | inhibition of growth at 10 µM [9] [%] | inhibition of growth at 10 µM [10] [%] | inhibition of growth at 10 µM [11] [%] | inhibition of growth at 10 µM [12] [%] | inhibition of growth at 10 µM [13] [%] | inhibition of growth at 10 µM [14] [%] | inhibition of growth at 10 µM [15] [%] | inhibition of growth at 10 µM [16] [%] | inhibition of growth at 10 µM [17] [%] | inhibition of growth at 10 µM [18] [%] | inhibition of growth at 10 µM [19] [%] | inhibition of growth at 10 µM [20] [%] | other results
COc1ccc(Cc2nnc(Nc3cccc(C(F)(F)F)c3)c3ccccc23)cc1 | 40 | < 30 | < 30 | < 30 | 42 | 48 | < 30 | 31 | < 30 | < 30 | 39 | < 30 | 66 | 49 | 42 | 50 | 41 | 45 | < 30 | 33 | inhibition of growth at 10 µM [21]: 57%; inhibition of growth at 10 µM [22]: 60%; inhibition of growth at 10 µM [23]: 40%
COc1ccc(Cc2nnc(Nc3ccc(NC(=O)Nc4ccccc4Cl)cc3)c3ccccc23)cc1 | < 30 | < 30 | < 30 | < 30 | < 30 | < 30 | < 30 | < 30 | < 30 | < 30 | < 30 | < 30 | < 30 | < 30 | < 30 | < 30 | < 30 | 33 | < 30 | 41 | inhibition of growth at 10 µM [21]: < 30%; inhibition of growth at 10 µM [22]: < 30%; inhibition of growth at 10 µM [23]: < 30%
COc1ccc(Cc2nnc(Nc3ccc(C#N)cc3)c3ccccc23)cc1 | < 30 | < 30 | < 30 | < 30 | < 30 | < 30 | < 30 | < 30 | < 30 | < 30 | < 30 | < 30 | 49 | 34 | 30 | < 30 | < 30 | < 30 | < 30 | < 30 | inhibition of growth at 10 µM [21]: < 30%; inhibition of growth at 10 µM [22]: < 30%; inhibition of growth at 10 µM [23]: < 30%
COc1ccc(Cc2nnc(Nc3ccc(NC(=O)Nc4ccc(C#N)cc4)cc3)c3ccccc23)cc1 | < 30 | 42 | < 30 | 105 | < 30 | < 30 | 35 | 48 | 46 | 33 | 47 | < 30 | 44 | 41 | < 30 | 40 | 36 | 54 | 51 | 83 | inhibition of growth at 10 µM [21]: 36%; inhibition of growth at 10 µM [22]: 56%; inhibition of growth at 10 µM [23]: 37%
